According to ChEMBL document CHEMBL3826885, “Similarities and differences in affinity and binding modes of tricyclic pyrimido- and pyrazinoxanthines at human and rat adenosine receptors” (Bioorg Med Chem, 2016):

Assays:
Adenosine receptor A2a [1] = biological target: T1, Adenosine receptor A2a (Homo sapiens, UniProt P29274); assay: Antagonist activity at human adenosine receptor A2a expressed in CHO cell membranes assessed as inhibition of NECA-induced cAMP accumulation incubated for 15 mins in presence of [3H]cAMP by liquid scintillation counting; type: functional
T1 sequence (P29274 whole entry): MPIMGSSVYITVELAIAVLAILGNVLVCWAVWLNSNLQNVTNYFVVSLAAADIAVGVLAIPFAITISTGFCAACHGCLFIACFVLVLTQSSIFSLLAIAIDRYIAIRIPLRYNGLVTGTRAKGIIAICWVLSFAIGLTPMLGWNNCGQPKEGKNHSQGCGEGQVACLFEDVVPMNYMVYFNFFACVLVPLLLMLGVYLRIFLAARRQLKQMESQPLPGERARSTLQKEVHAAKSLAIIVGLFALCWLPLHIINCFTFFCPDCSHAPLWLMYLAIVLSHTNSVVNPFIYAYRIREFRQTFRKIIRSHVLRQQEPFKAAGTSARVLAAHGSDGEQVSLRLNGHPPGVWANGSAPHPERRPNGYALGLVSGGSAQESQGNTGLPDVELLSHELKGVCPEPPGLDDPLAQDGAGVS
Outline: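 Stably transfected CHO cells (human A2A or A2B) grown in DMEM-F12 with 10% FCS at 37 °C, 5% CO2. The cells were seeded at 200,000/well, washed after 24 h and held 2 h in HBSS (pH 7.3) with 1 U/ml adenosine deaminase. Ro20-1724 was added to 40 µM final for 15 min, then NECA dilutions ± one fixed test concentration in 2.5% DMSO, in duplicate.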

[2] = biological target: T2, Adenosine receptor A1 (Rattus norvegicus) (UniProt P25099); assay: Displacement of [3H]CCPA from adenosine receptor A1 in rat brain cortical membranes at 1 uM; type: cell membranes
T2 sequence (whole entry): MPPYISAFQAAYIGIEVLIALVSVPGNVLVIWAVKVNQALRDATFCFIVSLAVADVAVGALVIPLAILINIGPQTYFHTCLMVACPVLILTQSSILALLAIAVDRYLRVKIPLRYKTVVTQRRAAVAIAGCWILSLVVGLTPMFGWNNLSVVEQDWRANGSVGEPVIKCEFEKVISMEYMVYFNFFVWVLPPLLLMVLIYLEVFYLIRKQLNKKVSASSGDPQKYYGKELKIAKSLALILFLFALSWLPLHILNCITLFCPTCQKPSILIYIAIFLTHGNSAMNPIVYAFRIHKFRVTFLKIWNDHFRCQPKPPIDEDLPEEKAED
Outline: (§1)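 Native rat receptors: A1 in brain cortical membranes with [3H]CCPA, A2A in brain striatal membranes, from frozen unstripped rat brains. Compounds were first screened at a single high concentration in three independent experiments. Active compounds then had full inhibition curves over at least 3 orders of magnitude of concentration.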

Adenosine receptor A2a [3] = biological target: Adenosine receptor A2a (Rattus norvegicus, UniProt P30543); assay: Displacement of [3H]MSX2 from adenosine receptor A2a in rat brain striatal membranes; type: cell membranes, Membrane; outline: as §1
Chain of Adenosine receptor A2a (Rattus norvegicus, UniProt P30543) (P30543 whole entry): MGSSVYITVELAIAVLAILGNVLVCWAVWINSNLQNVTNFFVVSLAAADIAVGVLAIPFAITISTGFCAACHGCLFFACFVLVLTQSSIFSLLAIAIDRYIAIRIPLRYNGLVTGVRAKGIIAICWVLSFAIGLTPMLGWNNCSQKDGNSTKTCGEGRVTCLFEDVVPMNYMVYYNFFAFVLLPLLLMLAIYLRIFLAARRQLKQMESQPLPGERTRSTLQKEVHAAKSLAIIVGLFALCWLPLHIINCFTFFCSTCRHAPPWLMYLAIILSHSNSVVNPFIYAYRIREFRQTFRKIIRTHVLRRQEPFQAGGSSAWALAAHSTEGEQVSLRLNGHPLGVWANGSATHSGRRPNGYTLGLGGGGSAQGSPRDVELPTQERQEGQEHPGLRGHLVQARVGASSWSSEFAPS

[4] = biological target: Adenosine receptor A2a (Rattus norvegicus) (UniProt P30543); assay: Displacement of [3H]MSX2 from Adenosine receptor A2a in rat brain striatal membranes at 1 uM; type: cell membranes; details: Membrane; outline: as §1
Chain of Adenosine receptor A2a (Rattus norvegicus) (P30543 whole entry): as above

[5] = biological target: T3, Adenosine receptor A2b (Rattus norvegicus) (UniProt P29276); assay: Displacement of [3H]PSB-603 from recombinant rat adenosine receptor A2b expressed in CHO cell membranes at 1 uM
T3 sequence (whole entry): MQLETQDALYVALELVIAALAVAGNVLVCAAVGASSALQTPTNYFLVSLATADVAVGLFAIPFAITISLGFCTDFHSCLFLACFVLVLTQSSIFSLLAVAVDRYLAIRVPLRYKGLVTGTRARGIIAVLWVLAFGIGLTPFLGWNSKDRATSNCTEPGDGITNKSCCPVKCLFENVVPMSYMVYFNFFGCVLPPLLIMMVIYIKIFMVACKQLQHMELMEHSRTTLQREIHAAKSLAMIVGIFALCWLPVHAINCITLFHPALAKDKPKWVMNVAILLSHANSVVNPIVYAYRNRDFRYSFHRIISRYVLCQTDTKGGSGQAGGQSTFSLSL
Outline: (§2)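 Membranes came from CHO cells expressing recombinant receptors (human A1, A2A, A2B, A3; rat A2B, A3). Radioligands were [3H]CCPA for A1 and [3H]PSB-11 or [3H]NECA for A3. A single high concentration was screened first, in three experiments for A1/A2A and two for A2B/A3. Full inhibition curves spanning at least 3 log units were run for potent compounds.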

[6] = biological target: T4, Adenosine receptor A3 (Rattus norvegicus) (UniProt P28647); assay: Displacement of [3H]NECA from recombinant rat adenosine receptor A3 expressed in CHO cell membranes at 1 uM; outline: as §2
T4 sequence (whole entry): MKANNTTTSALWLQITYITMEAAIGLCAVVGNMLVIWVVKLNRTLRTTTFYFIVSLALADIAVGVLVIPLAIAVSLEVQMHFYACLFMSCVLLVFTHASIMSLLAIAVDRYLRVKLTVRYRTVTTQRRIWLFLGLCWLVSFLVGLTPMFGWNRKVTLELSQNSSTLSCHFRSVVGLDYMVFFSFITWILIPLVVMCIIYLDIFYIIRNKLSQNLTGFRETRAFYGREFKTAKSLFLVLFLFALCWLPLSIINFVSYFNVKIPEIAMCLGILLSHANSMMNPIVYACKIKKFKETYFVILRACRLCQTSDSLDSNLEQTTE

Adenosine receptor A1 [7] = biological target: T5, Adenosine receptor A1 (Homo sapiens, UniProt P30542); assay: Displacement of [3H]CCPA from recombinant human adenosine receptor A1 expressed in CHO cell membranes; outline: as §2
T5 sequence (P30542 whole entry): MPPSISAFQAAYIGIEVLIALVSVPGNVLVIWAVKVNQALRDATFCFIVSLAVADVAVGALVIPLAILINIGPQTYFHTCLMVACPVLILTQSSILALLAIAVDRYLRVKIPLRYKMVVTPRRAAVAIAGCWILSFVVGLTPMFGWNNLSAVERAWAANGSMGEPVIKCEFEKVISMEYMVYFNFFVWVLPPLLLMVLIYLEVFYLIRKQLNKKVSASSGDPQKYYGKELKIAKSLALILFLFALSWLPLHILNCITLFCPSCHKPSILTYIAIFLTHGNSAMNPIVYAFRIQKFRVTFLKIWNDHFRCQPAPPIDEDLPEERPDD

[8] = biological target: T6, Adenosine receptor A1 (Homo sapiens) (UniProt P30542); assay: Displacement of [3H]CCPA from recombinant human adenosine receptor A1 expressed in CHO cell membranes at 1 uM; outline: as §2
T6 sequence (whole entry): T5 sequence (P30542 whole entry)

Adenosine receptor A2a [9] = biological target: T1, Adenosine receptor A2a; assay: Displacement of [3H]MSX2 from recombinant human adenosine receptor A2a expressed in CHO cell membranes; outline: as §2
Adenosine receptor A2a [10] = biological target: T1, Adenosine receptor A2a; assay: Displacement of [3H]MSX2 from recombinant human adenosine receptor A2a expressed in CHO cell membranes at 1 uM; outline: as §2
Adenosine receptor A2b [11] = biological target: T7, Adenosine receptor A2b (Homo sapiens, UniProt P29275); assay: Displacement of [3H]PSB-603 from recombinant human adenosine receptor A2b expressed in CHO cell membranes
T7 sequence (P29275 whole entry): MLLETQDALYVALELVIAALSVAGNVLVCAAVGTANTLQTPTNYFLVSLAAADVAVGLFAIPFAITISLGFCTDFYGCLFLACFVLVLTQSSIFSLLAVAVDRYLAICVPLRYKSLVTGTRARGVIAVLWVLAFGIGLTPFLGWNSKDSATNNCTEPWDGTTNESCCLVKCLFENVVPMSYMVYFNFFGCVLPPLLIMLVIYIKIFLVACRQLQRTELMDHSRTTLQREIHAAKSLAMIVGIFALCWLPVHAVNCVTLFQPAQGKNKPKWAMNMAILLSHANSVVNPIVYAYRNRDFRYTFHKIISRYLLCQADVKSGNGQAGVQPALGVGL
Outline: (§3)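 Membranes came from CHO cells expressing recombinant receptors (human A1, A2A, A2B, A3; rat A2B, A3). Radioligands were [3H]CCPA for A1 and [3H]PSB-11 or [3H]NECA for A3. A single high concentration was screened first, in three experiments for A1/A2A and two for A2B/A3.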

[12] = biological target: T8, Adenosine receptor A2b (Homo sapiens) (UniProt P29275); assay: Displacement of [3H]PSB-603 from recombinant human adenosine receptor A2b expressed in CHO cell membranes at 1 uM; outline: as §2
T8 sequence (whole entry): T7 sequence (P29275 whole entry)

Adenosine receptor A1 [13] = biological target: T9, Adenosine receptor A1 (Rattus norvegicus, UniProt P25099); assay: Displacement of [3H]CCPA from adenosine receptor A1 in rat brain cortical membranes; type: cell membranes
T9 sequence (P25099 whole entry): T2 sequence (whole entry)
Outline: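 Native rat receptors: A1 in brain cortical membranes with [3H]CCPA, A2A in brain striatal membranes, from frozen unstripped rat brains. Compounds were first screened at a single high concentration in three independent experiments.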

Adenosine receptor A2b [14] = biological target: T10, Adenosine receptor A2b (Rattus norvegicus, UniProt P29276); assay: Displacement of [3H]PSB-603 from recombinant rat adenosine receptor A2b expressed in CHO cell membranes; outline: as §3
T10 sequence (P29276 whole entry): T3 sequence (whole entry)

Adenosine receptor A3 [15] = biological target: T11, Adenosine receptor A3 (Rattus norvegicus, UniProt P28647); assay: Displacement of [3H]NECA from recombinant rat adenosine receptor A3 expressed in CHO cell membranes; outline: as §3
T11 sequence (P28647 whole entry): T4 sequence (whole entry)

[16] = biological target: T12, Adenosine receptor A3 (Homo sapiens) (UniProt P0DMS8); assay: Displacement of [3H]PSB11 from recombinant human adenosine receptor A3 expressed in CHO cell membranes at 1 uM; outline: as §2
T12 sequence (whole entry): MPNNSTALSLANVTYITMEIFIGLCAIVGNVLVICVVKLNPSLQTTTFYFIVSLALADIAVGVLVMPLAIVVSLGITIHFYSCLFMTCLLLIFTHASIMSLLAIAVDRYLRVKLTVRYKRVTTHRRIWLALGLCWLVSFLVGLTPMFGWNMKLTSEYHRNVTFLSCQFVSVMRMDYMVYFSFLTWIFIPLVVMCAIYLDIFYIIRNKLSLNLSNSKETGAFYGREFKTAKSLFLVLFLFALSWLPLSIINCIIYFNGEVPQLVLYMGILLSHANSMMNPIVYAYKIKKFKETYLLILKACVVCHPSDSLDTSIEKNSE

[17] = biological target: T2, Adenosine receptor A1 (Rattus norvegicus); assay: Displacement of [3H]CCPA from adenosine receptor A1 in rat brain cortical membranes at 10 uM; type: cell membranes; details: 10 uM; outline: as §1
Adenosine receptor A3 [18] = biological target: T13, Adenosine receptor A3 (Homo sapiens, UniProt P0DMS8); assay: Displacement of [3H]PSB-11 from recombinant human adenosine receptor A3 expressed in CHO cell membranes
T13 sequence (P0DMS8 whole entry): T12 sequence (whole entry)

Structure (SMILES)	Kb (Adenosine receptor A2a [1]) [nM]	inhibition [2] [%]	Ki (Adenosine receptor A2a [3]) [nM]	inhibition [4] [%]	inhibition [5] [%]	inhibition [6] [%]	Ki (Adenosine receptor A1 [7]) [nM]	inhibition [8] [%]	Ki (Adenosine receptor A2a [9]) [nM]	inhibition (Adenosine receptor A2a [10]) [%]	Ki (Adenosine receptor A2b [11]) [nM]	inhibition [12] [%]	Ki (Adenosine receptor A1 [13]) [nM]	Ki (Adenosine receptor A2b [14]) [nM]	Ki (Adenosine receptor A3 [15]) [nM]	inhibition [16] [%]	inhibition [17] [%]	Ki (Adenosine receptor A3 [18]) [nM]
Cn1c(=O)c2c(nc3n2CCCN3CCc2ccc(O)cc2)n(C)c1=O	2220	–	–	–	–	–	–	–	–	–	–	–	–	–	–	–	–	–
CCn1c(=O)c2c(nc3n2CCCN3CCc2ccc(O)cc2)n(CC)c1=O	–	14	271	80	14	19	2020	20	2180	30	> 500	42	–	–	–	–	–	–
Cn1c(=O)c2c(nc3n2CCN(CCc2ccc(OCCN4CCOCC4)cc2)C3)n(C)c1=O	–	–	11500	–	–	–	–	–	–	–	> 1000	4	> 10000	–	–	3	22	> 1000

Next, values leading:

Kb (Adenosine receptor A2a [1]) [nM]	inhibition [2] [%]	Ki (Adenosine receptor A2a [3]) [nM]	inhibition [4] [%]	inhibition [5] [%]	inhibition [6] [%]	Ki (Adenosine receptor A1 [7]) [nM]	inhibition [8] [%]	Ki (Adenosine receptor A2a [9]) [nM]	inhibition (Adenosine receptor A2a [10]) [%]	Ki (Adenosine receptor A2b [11]) [nM]	inhibition [12] [%]	Ki (Adenosine receptor A1 [13]) [nM]	Ki (Adenosine receptor A2b [14]) [nM]	Ki (Adenosine receptor A3 [15]) [nM]	inhibition [16] [%]	inhibition [17] [%]	Ki (Adenosine receptor A3 [18]) [nM]	Structure (SMILES)
–	69	989	49	15	20	658	41	666	68	> 1000	34	72	> 1000	> 1000	48	–	–	CCCCn1c(=O)c2c(nc3n2CCCN3c2ccc(OCCN3CCCC3)cc2)n(CCCC)c1=O
–	55	1460	49	6	16	1190	30	1010	54	> 1000	6	137	> 1000	> 1000	44	–	> 1000	CCCCn1c(=O)c2c(nc3n2CCCN3c2ccc(OCCN(CC)CC)cc2)n(CCCC)c1=O
–	65	1480	49	9	20	713	42	921	53	> 1000	41	127	> 1000	> 1000	48	–	–	CCCCn1c(=O)c2c(nc3n2CCCN3c2ccc(OCCN3CCCCC3)cc2)n(CCCC)c1=O
